Assay results reported in ChEMBL document CHEMBL4118256, “Second Generation of Mannich Base-Type Derivatives with in Vivo Activity against Trypanosoma cruzi” (J Med Chem, 2018).
pIC50: −log10 of the molar value.

Tested on: Trypanosoma cruzi
Assay: Trypanocidal activity against Trypanosoma cruzi MHOM/Pe/2011/Arequipa DTU 5 epimastigotes after 48 hrs by resazurin dye based assay
Type: functional, organism-based
Details: MHOM/Pe/2011/Arequipa DTU 5, 48 h
In short: (§1)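 Exponential-phase epimastigotes were seeded at 5×10^5 mL^-1 with compounds at 100–0.2 µM (DMSO 0.01% v/v) at 28 °C. After 48 h, resazurin was added for another 24 h. SDS was then added and absorbance read at 570 and 600 nm.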

Point of comparison: `O=C(CCN1CCN(c2ccc(C(F)(F)F)cc2)CC1)c1ccc(Br)cc1`, pIC50 4.52. Against it:
- O=C(CCN1CCN(c2ccc(F)cc2)CC1)c1ccc(Cl)c(F)c1 — within 0.2 log units, 4.40
- O=C(CCN1CCN(c2ccc([N+](=O)[O-])cc2)CC1)c1ccc(Cl)c(F)c1 — within 0.2 log units, 4.62
- O=C(CCN1CCN(c2ccc([N+](=O)[O-])cc2)CC1)c1ccc(F)cc1 — 0.34 log units lower, 4.18
- Cc1ccc(C(=O)CCN2CCN(c3ccc(C(F)(F)F)cc3)CC2)cc1 — 0.33 log units higher, 4.85
- O=C(CCN1CCN(c2ccc([N+](=O)[O-])cc2)CC1)c1ccc(C(F)(F)F)cc1 — 0.35 log units higher, 4.87
- O=C(CCN1CCN(c2ccc([N+](=O)[O-])cc2)CC1)c1ccc(OC(F)(F)F)cc1 — within 0.2 log units, 4.39
- COc1ccc(C(=O)CCN2CCN(c3ccc(C(F)(F)F)cc3)CC2)cc1 — 0.38 log units lower, 4.14

Tested on: Trypanosoma cruzi
Assay: Trypanocidal activity against Trypanosoma cruzi IRHOD/CO/2008/SN3 DTU 1 epimastigotes after 48 hrs by resazurin dye based assay
Type: functional, organism-based
Details: IRHOD/CO/2008/SN3 DTU 1, 48 h
In short: as §1

Point of comparison: `O=C(CCN1CCN(c2ccc([N+](=O)[O-])cc2)CC1)c1ccc(Cl)c(F)c1`, pIC50 4.49. Against it:
- O=C(CCN1CCN(c2ccc(F)cc2)CC1)c1ccc(Cl)c(F)c1 — 0.37 log units lower, 4.12
- O=C(CCN1CCN(c2ccc([N+](=O)[O-])cc2)CC1)c1ccc(F)cc1 — 0.23 log units lower, 4.26
- Cc1ccc(C(=O)CCN2CCN(c3ccc(C(F)(F)F)cc3)CC2)cc1 — 0.26 log units higher, 4.75
- O=C(CCN1CCN(c2ccc(C(F)(F)F)cc2)CC1)c1ccc(Br)cc1 — within 0.2 log units, 4.55
- O=C(CCN1CCN(c2ccc([N+](=O)[O-])cc2)CC1)c1ccc(C(F)(F)F)cc1 — 0.21 log units higher, 4.70
- O=C(CCN1CCN(c2ccc([N+](=O)[O-])cc2)CC1)c1ccc(OC(F)(F)F)cc1 — 0.47 log units lower, 4.02
- COc1ccc(C(=O)CCN2CCN(c3ccc(C(F)(F)F)cc3)CC2)cc1 — the same, 4.49

Tested on: Trypanosoma cruzi
Assay: Trypanocidal activity against Trypanosoma cruzi TINF/CH/1956/Tulahuen DTU 6 epimastigotes after 48 hrs by resazurin dye based assay
Type: functional, organism-based
Details: TINF/CH/1956/Tulahuen DTU 6, 48 h
In short: as §1

Point of comparison: `O=C(CCN1CCN(c2ccc([N+](=O)[O-])cc2)CC1)c1ccc(Cl)c(F)c1`, pIC50 4.81. Against it:
- O=C(CCN1CCN(c2ccc(F)cc2)CC1)c1ccc(Cl)c(F)c1 — 0.47 log units lower, 4.34
- O=C(CCN1CCN(c2ccc([N+](=O)[O-])cc2)CC1)c1ccc(F)cc1 — 0.70 log units lower, 4.11
- Cc1ccc(C(=O)CCN2CCN(c3ccc(C(F)(F)F)cc3)CC2)cc1 — within 0.2 log units, 4.65
- O=C(CCN1CCN(c2ccc(C(F)(F)F)cc2)CC1)c1ccc(Br)cc1 — 0.26 log units lower, 4.55
- O=C(CCN1CCN(c2ccc([N+](=O)[O-])cc2)CC1)c1ccc(C(F)(F)F)cc1 — within 0.2 log units, 4.82
- O=C(CCN1CCN(c2ccc([N+](=O)[O-])cc2)CC1)c1ccc(OC(F)(F)F)cc1 — 0.53 log units lower, 4.28
- COc1ccc(C(=O)CCN2CCN(c3ccc(C(F)(F)F)cc3)CC2)cc1 — 0.45 log units lower, 4.36

Tested on: Vero
Assay: Cytotoxicity against African green monkey Vero cells assessed as reduction in cell viability after 72 hrs by resazurin dye based assay
Details: Chlorocebus sabaeus
In short: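 Vero monkey kidney cells grown at 37 °C, 5 % CO2, in RPMI with 10 % heat-inactivated FBS. Seeded at 1.25 × 10^4 mL-1 with compound at 1000 to 1 µM (DMSO 0.01 % v/v). After 48 h, resazurin added for a further 24 h, then SDS. Absorbance read at 570/600 nm. IC50 from triplicates in four separate determinations.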

Point of comparison: `Cc1ccc(C(=O)CCN2CCN(c3ccc(C(F)(F)F)cc3)CC2)cc1`, pIC50 3.85. Against it:
- O=C(CCN1CCN(c2ccc(F)cc2)CC1)c1ccc(Cl)c(F)c1 — within 0.2 log units, 3.98
- O=C(CCN1CCN(c2ccc([N+](=O)[O-])cc2)CC1)c1ccc(Cl)c(F)c1 — 0.20 log units higher, 4.05
- O=C(CCN1CCN(c2ccc([N+](=O)[O-])cc2)CC1)c1ccc(F)cc1 — within 0.2 log units, 3.96
- O=C(CCN1CCN(c2ccc(C(F)(F)F)cc2)CC1)c1ccc(Br)cc1 — 0.25 log units higher, 4.10
- O=C(CCN1CCN(c2ccc([N+](=O)[O-])cc2)CC1)c1ccc(C(F)(F)F)cc1 — 0.27 log units higher, 4.12
- O=C(CCN1CCN(c2ccc([N+](=O)[O-])cc2)CC1)c1ccc(OC(F)(F)F)cc1 — within 0.2 log units, 4.03
- COc1ccc(C(=O)CCN2CCN(c3ccc(C(F)(F)F)cc3)CC2)cc1 — within 0.2 log units, 3.87

Tested on: not listed separately
Assay: Selectivity index, ratio of IC50 for African green monkey Vero cells to IC50 for Trypanosoma cruzi MHOM/Pe/2011/Arequipa DTU 5 epimastigotes
Type: toxicity
Details: read-out: Ratio IC50
In short: (§2)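 SI is Vero IC50 divided by the IC50 for the stated parasite form. For Vero cytotoxicity, cells were seeded at 1.25×10^4 mL^-1 with compounds at 1000–1 µM, incubated 48 h, then given resazurin for a further 24 h (72 h total), with absorbance read at 570/600 nm. Triplicate, four determinations.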

Point of comparison: `Cc1ccc(C(=O)CCN2CCN(c3ccc(C(F)(F)F)cc3)CC2)cc1`, selectivity ratio 9.8. Against it:
- O=C(CCN1CCN(c2ccc(F)cc2)CC1)c1ccc(Cl)c(F)c1 — lower, 2.7
- O=C(CCN1CCN(c2ccc([N+](=O)[O-])cc2)CC1)c1ccc(Cl)c(F)c1 — lower, 3.8
- O=C(CCN1CCN(c2ccc([N+](=O)[O-])cc2)CC1)c1ccc(F)cc1 — lower, 1.7
- O=C(CCN1CCN(c2ccc(C(F)(F)F)cc2)CC1)c1ccc(Br)cc1 — lower, 2.6
- O=C(CCN1CCN(c2ccc([N+](=O)[O-])cc2)CC1)c1ccc(C(F)(F)F)cc1 — lower, 5.6
- O=C(CCN1CCN(c2ccc([N+](=O)[O-])cc2)CC1)c1ccc(OC(F)(F)F)cc1 — lower, 2.3
- COc1ccc(C(=O)CCN2CCN(c3ccc(C(F)(F)F)cc3)CC2)cc1 — lower, 1.9

Tested on: not listed separately
Assay: Selectivity index, ratio of IC50 for African green monkey Vero cells to IC50 for Trypanosoma cruzi IRHOD/CO/2008/SN3 DTU 1 epimastigotes
Type: toxicity
Details: read-out: Ratio IC50
In short: as §2

Point of comparison: `O=C(CCN1CCN(c2ccc([N+](=O)[O-])cc2)CC1)c1ccc(Cl)c(F)c1`, selectivity ratio 2.8. Against it:
- O=C(CCN1CCN(c2ccc(F)cc2)CC1)c1ccc(Cl)c(F)c1 — lower, 1.4
- O=C(CCN1CCN(c2ccc([N+](=O)[O-])cc2)CC1)c1ccc(F)cc1 — lower, 2
- Cc1ccc(C(=O)CCN2CCN(c3ccc(C(F)(F)F)cc3)CC2)cc1 — higher, 7.9
- O=C(CCN1CCN(c2ccc(C(F)(F)F)cc2)CC1)c1ccc(Br)cc1 — the same, 2.8
- O=C(CCN1CCN(c2ccc([N+](=O)[O-])cc2)CC1)c1ccc(C(F)(F)F)cc1 — higher, 3.8
- O=C(CCN1CCN(c2ccc([N+](=O)[O-])cc2)CC1)c1ccc(OC(F)(F)F)cc1 — lower, 1
- COc1ccc(C(=O)CCN2CCN(c3ccc(C(F)(F)F)cc3)CC2)cc1 — higher, 4.2

Tested on: not listed separately
Assay: Selectivity index, ratio of IC50 for African green monkey Vero cells to IC50 for Trypanosoma cruzi TINF/CH/1956/Tulahuen DTU 6 epimastigotes
Type: toxicity
Details: read-out: Ratio IC50
In short: as §2

Point of comparison: `O=C(CCN1CCN(c2ccc([N+](=O)[O-])cc2)CC1)c1ccc(OC(F)(F)F)cc1`, selectivity ratio 1.8. Against it:
- O=C(CCN1CCN(c2ccc(F)cc2)CC1)c1ccc(Cl)c(F)c1 — higher, 2.3
- O=C(CCN1CCN(c2ccc([N+](=O)[O-])cc2)CC1)c1ccc(Cl)c(F)c1 — higher, 5.7
- O=C(CCN1CCN(c2ccc([N+](=O)[O-])cc2)CC1)c1ccc(F)cc1 — lower, 1.4
- Cc1ccc(C(=O)CCN2CCN(c3ccc(C(F)(F)F)cc3)CC2)cc1 — higher, 6.2
- O=C(CCN1CCN(c2ccc(C(F)(F)F)cc2)CC1)c1ccc(Br)cc1 — higher, 2.8
- O=C(CCN1CCN(c2ccc([N+](=O)[O-])cc2)CC1)c1ccc(C(F)(F)F)cc1 — higher, 5
- COc1ccc(C(=O)CCN2CCN(c3ccc(C(F)(F)F)cc3)CC2)cc1 — higher, 3.1
